Source: ChEMBL document CHEMBL1157791, “Discovery of GSK1070916, a potent and selective inhibitor of Aurora B/C kinase” (J Med Chem, 2010)
Each block holds one compound with its values, some of them ahead of it. The source made the active and inactive calls. No cut-off for these calls is given here.

Assays:
[1] = Permeability by PAMPA; format: ADME; conditions: read-out: permeability
Aurora kinase A = target: T1, Aurora kinase A (Homo sapiens, UniProt O14965); experiment: Inhibition of human Aurora A
T1 sequence (O14965 whole entry): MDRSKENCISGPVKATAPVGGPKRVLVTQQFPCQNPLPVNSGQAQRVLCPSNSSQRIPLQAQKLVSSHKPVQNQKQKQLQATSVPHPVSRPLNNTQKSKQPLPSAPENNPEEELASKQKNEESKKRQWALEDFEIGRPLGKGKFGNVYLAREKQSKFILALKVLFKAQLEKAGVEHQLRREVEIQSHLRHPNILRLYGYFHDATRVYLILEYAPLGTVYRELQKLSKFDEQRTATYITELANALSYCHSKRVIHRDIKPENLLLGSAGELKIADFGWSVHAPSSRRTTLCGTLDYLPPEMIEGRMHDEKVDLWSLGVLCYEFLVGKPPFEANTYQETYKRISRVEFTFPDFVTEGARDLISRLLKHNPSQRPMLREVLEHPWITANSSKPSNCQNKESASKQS

A549 = experiment: Antiproliferative activity against human A549 cells after 6 to 7 days by celltiter-glo luminescence assay in absence of 70% human serum albumin; format: functional, cell-based
[2] = target: Hepatocyte growth factor receptor (Homo sapiens, UniProt P08581); experiment: Inhibition of MET
Sequence of Hepatocyte growth factor receptor (P08581 whole entry): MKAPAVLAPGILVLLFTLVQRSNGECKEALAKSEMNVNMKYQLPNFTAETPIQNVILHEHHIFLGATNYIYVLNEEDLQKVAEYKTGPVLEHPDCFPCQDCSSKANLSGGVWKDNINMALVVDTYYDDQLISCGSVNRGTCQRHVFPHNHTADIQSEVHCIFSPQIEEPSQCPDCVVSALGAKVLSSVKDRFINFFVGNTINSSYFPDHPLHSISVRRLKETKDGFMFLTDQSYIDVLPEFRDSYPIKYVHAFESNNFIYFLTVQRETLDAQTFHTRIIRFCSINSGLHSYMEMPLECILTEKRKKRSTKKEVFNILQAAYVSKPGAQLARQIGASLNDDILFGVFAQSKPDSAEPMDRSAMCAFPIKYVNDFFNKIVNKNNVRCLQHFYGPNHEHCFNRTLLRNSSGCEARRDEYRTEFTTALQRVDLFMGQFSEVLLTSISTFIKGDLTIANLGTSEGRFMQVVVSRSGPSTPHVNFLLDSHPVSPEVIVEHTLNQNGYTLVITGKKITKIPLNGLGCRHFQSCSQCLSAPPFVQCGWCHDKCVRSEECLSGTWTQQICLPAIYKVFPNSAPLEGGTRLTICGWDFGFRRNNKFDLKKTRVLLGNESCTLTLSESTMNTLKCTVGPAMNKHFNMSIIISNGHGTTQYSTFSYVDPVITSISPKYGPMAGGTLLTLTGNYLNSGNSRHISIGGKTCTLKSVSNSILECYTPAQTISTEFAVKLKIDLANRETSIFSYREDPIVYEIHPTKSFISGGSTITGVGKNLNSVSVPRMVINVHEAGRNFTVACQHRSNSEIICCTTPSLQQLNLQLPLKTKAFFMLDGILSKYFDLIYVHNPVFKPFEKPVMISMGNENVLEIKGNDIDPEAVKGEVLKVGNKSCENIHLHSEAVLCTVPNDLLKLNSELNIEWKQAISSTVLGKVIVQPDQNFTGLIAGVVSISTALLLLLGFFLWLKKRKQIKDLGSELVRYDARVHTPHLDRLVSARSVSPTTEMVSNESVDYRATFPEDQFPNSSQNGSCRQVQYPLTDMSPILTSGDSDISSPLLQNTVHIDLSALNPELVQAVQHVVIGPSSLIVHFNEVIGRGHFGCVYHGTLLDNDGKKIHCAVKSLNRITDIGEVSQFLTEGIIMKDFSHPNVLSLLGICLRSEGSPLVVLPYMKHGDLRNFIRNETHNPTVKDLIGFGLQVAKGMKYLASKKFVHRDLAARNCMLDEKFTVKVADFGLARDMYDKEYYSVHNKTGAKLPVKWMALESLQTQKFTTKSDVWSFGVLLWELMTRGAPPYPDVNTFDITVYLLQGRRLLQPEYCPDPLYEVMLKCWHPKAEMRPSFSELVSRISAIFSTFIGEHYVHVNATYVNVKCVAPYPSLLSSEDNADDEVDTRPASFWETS

[3] = target: Insulin-like growth factor 1 receptor (Homo sapiens, UniProt P08069); experiment: Inhibition of IGF1R
Sequence of Insulin-like growth factor 1 receptor (P08069 31-736 limits assumed): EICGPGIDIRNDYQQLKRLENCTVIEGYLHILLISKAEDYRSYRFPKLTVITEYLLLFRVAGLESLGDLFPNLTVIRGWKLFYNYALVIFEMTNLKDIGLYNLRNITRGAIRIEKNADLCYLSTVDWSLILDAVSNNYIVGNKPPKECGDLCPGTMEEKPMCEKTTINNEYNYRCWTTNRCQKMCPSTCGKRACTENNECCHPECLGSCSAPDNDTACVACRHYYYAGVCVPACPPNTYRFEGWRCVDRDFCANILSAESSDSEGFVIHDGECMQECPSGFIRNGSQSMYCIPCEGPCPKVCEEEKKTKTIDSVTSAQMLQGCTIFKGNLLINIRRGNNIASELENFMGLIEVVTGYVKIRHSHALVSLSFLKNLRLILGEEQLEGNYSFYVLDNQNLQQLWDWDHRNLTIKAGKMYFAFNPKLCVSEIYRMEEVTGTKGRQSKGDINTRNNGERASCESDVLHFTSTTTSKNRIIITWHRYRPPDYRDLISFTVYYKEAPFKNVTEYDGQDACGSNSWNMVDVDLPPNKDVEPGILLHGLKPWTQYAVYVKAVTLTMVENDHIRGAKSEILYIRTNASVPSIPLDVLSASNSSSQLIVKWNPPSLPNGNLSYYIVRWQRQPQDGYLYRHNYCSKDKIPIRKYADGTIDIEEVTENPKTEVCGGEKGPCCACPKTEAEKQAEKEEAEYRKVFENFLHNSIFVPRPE
Sequence of Insulin-like growth factor 1 receptor (P08069 741-1367 limits assumed): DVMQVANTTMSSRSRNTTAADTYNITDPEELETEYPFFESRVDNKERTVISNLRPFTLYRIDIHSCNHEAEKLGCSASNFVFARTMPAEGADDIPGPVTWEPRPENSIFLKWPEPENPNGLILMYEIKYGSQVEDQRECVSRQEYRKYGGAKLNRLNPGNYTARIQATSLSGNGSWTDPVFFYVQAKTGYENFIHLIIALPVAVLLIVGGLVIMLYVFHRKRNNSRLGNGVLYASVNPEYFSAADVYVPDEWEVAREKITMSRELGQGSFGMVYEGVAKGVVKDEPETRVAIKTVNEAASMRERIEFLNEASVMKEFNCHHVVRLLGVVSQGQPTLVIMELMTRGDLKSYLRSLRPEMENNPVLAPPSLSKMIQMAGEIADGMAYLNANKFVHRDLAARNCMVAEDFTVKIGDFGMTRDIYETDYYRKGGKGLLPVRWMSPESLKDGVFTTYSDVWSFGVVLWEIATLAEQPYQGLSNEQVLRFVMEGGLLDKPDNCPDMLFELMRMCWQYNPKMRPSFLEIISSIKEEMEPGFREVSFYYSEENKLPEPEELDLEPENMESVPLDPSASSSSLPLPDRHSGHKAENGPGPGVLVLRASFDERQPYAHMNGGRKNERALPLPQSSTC
How it was run: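 Part of a 328 human protein and lipid kinase selectivity panel run as in vitro activity or binding assays.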

Aurora kinase B [4] = target: T2, Aurora kinase B (Homo sapiens, UniProt Q96GD4); experiment: Inhibition of human Aurora B assessed as residence time by rapid dilution method
T2 sequence (Q96GD4 whole entry): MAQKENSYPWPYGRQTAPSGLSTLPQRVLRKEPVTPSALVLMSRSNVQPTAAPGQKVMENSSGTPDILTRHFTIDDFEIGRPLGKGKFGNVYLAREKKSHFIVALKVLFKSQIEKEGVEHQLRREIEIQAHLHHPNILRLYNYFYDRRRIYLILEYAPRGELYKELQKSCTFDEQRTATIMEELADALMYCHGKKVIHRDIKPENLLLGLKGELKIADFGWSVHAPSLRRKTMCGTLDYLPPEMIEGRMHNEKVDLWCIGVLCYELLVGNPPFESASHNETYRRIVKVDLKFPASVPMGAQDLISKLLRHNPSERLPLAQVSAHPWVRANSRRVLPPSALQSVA

[5] = Plasma clearance in iv dosed rat; format: ADME, organism-based
[6] = Half life in iv dosed rat; format: ADME, organism-based; conditions: in vivo
[7] = Volume of distribution at steady state in iv dosed rat; format: ADME, organism-based; conditions: in vivo, read-out: Vdss
Cytochrome P450 2C9 [8] = target: T3, Cytochrome P450 2C9 (Homo sapiens, UniProt P11712); experiment: Inhibition of CYP2C9; format: ADME
T3 sequence (P11712 whole entry): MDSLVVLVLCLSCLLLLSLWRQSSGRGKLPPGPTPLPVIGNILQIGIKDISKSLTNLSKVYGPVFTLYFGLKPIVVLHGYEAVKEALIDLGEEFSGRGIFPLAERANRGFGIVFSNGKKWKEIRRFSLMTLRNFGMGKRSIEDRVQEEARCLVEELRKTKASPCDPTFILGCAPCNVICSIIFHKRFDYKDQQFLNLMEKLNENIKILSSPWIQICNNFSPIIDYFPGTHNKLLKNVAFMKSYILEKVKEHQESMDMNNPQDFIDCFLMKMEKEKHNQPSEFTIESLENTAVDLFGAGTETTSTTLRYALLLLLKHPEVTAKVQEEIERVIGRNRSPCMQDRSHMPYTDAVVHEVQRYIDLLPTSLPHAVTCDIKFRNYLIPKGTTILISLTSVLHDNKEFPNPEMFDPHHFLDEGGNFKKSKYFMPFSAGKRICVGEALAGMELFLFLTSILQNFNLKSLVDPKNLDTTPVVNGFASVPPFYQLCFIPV

Cytochrome P450 2D6 [9] = target: T4, Cytochrome P450 2D6 (Homo sapiens, UniProt P10635); experiment: Inhibition of CYP2D6; format: ADME
T4 sequence (P10635 whole entry): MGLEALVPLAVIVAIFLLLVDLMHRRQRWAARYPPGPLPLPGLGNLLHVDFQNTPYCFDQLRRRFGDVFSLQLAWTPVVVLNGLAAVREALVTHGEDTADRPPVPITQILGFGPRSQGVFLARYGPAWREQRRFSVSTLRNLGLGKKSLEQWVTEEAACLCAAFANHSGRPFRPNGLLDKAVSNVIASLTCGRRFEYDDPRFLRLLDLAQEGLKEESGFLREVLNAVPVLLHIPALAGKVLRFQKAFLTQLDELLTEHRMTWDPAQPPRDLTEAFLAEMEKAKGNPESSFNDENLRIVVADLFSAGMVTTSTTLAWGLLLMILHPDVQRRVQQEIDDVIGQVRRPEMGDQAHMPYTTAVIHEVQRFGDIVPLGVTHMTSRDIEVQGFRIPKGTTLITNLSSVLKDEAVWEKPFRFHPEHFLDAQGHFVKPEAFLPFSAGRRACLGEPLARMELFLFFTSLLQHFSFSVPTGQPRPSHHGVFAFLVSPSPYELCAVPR
How it was run: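 Human liver microsomes incubated with a selective probe substrate for each CYP isozyme, with and without test compound. Metabolite formation quantified by LC/MS/MS. Activity with compound normalized to activity without compound and expressed as percent of control. IC50 derived from the concentration response.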

Aurora kinase C [10] = target: T5, Aurora kinase C (Homo sapiens, UniProt Q9UQB9); experiment: Competitive inhibition of Aurora C ATP binding site
T5 sequence (Q9UQB9 whole entry): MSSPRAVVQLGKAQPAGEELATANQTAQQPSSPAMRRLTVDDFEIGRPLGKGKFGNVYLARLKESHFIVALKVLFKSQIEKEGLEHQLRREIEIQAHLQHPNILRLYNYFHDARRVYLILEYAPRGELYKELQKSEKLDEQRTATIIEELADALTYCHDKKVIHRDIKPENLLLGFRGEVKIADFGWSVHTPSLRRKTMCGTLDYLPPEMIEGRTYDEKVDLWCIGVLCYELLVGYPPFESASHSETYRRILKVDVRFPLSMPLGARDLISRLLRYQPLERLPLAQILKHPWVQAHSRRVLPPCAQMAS

[11] = target: T6, Aurora kinase C (Homo sapiens) (UniProt Q9UQB9); experiment: Inhibition of human Aurora C assessed as dissociation half life by rapid dilution method
T6 sequence (whole entry): T5 sequence (Q9UQB9 whole entry)

Aurora kinase C [12] = target: T5, Aurora kinase C; experiment: Competitive inhibition of human Aurora C ATP binding site
Cytochrome P450 1A2 = target: T7, Cytochrome P450 1A2 (Homo sapiens, UniProt P05177); experiment: Inhibition of CYP1A2 in human liver microsomes using phenacetin as substrate; format: ADME, Microsome
T7 sequence (P05177 whole entry): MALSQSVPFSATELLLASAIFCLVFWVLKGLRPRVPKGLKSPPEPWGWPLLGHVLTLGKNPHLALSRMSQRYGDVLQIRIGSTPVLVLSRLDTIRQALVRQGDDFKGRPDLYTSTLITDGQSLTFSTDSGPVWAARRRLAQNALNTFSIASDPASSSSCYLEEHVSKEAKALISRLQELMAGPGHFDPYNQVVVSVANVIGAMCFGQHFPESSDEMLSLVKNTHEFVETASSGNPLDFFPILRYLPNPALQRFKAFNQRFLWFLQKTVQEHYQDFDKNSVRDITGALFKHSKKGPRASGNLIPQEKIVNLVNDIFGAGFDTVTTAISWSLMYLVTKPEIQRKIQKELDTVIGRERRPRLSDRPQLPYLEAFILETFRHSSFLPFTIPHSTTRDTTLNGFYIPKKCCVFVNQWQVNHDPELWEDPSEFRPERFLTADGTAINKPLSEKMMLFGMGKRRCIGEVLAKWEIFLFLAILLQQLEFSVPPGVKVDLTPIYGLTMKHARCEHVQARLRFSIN
How it was run: (§1)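 Human liver microsome incubations with a selective probe substrate for each CYP isozyme. Product formation was read by LC/MS/MS. Activity with compound was normalized to activity without compound and expressed as percent of control activity.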

Cytochrome P450 2C9 [13] = target: T3, Cytochrome P450 2C9; experiment: Inhibition of CYP2C9 in human liver microsomes using diclofenac as substrate; format: ADME, Microsome; how it was run: as §1
Cytochrome P450 2C19 = Cytochrome P450 2C19 (Homo sapiens, UniProt P33261); experiment: Inhibition of CYP2C19 in human liver microsomes using S-mephenytoin as substrate; format: ADME, Microsome
Sequence of Cytochrome P450 2C19 (P33261 whole entry): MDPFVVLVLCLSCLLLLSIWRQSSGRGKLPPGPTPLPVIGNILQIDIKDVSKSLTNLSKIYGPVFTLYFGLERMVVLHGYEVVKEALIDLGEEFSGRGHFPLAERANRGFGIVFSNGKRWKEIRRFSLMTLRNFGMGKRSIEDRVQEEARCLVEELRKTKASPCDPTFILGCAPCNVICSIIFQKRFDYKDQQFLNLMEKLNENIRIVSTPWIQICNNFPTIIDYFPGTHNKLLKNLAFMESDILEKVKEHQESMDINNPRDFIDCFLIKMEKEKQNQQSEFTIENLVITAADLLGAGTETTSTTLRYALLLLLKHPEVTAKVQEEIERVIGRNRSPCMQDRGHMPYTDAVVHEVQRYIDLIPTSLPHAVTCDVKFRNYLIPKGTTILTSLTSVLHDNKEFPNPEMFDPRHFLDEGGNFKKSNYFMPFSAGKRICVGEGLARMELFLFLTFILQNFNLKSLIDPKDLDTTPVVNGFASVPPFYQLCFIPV
How it was run: (§2)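 Human liver microsomes were incubated with a selective probe substrate for each CYP isozyme across a compound concentration series. Product formation was monitored by LC/MS/MS. Activity was normalized to the no-compound control, expressed as percent of control activity, and used to generate an IC50.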

Cytochrome P450 2D6 [14] = target: T4, Cytochrome P450 2D6; experiment: Inhibition of CYP2D6 in human liver microsomes using bufuralol as substrate; format: ADME, Microsome; how it was run: as §2
Cytochrome P450 3A4 = Cytochrome P450 3A4 (Homo sapiens, UniProt P08684); experiment: Inhibition of CYP3A4 in human liver microsomes using midazolam as substrate; format: ADME, Microsome; how it was run: as §2
Sequence of Cytochrome P450 3A4 (P08684 whole entry): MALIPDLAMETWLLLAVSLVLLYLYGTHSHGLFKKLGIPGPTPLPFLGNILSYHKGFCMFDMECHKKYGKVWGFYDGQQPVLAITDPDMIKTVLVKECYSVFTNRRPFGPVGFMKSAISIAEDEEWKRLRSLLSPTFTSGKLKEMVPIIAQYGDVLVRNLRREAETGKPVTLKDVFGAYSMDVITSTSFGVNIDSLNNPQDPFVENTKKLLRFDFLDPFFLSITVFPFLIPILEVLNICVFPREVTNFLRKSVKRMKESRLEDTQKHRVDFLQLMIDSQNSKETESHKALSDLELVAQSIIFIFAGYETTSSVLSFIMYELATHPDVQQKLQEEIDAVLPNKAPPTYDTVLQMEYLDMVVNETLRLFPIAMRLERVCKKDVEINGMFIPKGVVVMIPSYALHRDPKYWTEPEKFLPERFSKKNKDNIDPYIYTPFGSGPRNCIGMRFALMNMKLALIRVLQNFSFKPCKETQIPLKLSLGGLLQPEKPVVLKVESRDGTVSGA

[15] = Blood clearance in mouse at 2 mg/kg, iv administered as single dose; format: ADME, organism-based; design: dose 2 mg/kg, route intravenous; conditions: whole blood
How it was run: (§3)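 Conscious mice received a single intravenous dose. Blood clearance, dose-normalized AUC(0-∞) and steady-state volume of distribution were derived from the profile.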

Mus musculus [16] = experiment: Dose normalized AUC (0 to infinity) in mouse at 2 mg/kg, iv administered as single dose; format: ADME, organism-based; design: time infinity, dose 2 mg/kg, route intravenous; conditions: in vivo; how it was run: as §3
[17] = Volume of distribution at steady state in mouse at 2 mg/kg, iv administered as single dose; format: ADME, organism-based; design: dose 2 mg/kg, route intravenous; conditions: in vivo, read-out: Vdss; how it was run: as §3
[18] = Mean residence time in mouse at 2 mg/kg, iv administered as single dose; format: ADME, organism-based; design: dose 2 mg/kg, route intravenous; conditions: in vivo
[19] = Solubility at pH 4; format: physicochemical; conditions: buffer
Mus musculus [20] = experiment: Inhibition of histone H3 phosphorylation in ip dosed mouse xenografted with human COLO205 cells after 30 hrs; format: functional, organism-based; conditions: COLO 205
How it was run: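 Mice bearing advanced Colo205 tumors were treated intraperitoneally at several doses. Tumor phospho-histone H3 (Ser10) was measured by ELISA 30 h post dose and expressed as percent inhibition relative to control.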

HL-60 [21] = experiment: Antitumor activity against human HL60 cells xenografted in nude mouse assessed as complete tumor regression at 75 mg/kg, ip QD for 5 days and for 2 cycles; format: functional, organism-based; design: dose 75 mg/kg
How it was run: (§4)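 Subcutaneous HL-60 xenografts in nude mice. Dosing was intraperitoneal, once daily for five days, repeated for two cycles (qdx5 ×2), at 75 or 100 mg kg-1. Untreated mice served as controls. Tumors were followed for regression and for regrowth up to 51 days after the last dose.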

HL-60 [22] = experiment: Antitumor activity against human HL60 cells xenografted in nude mouse assessed as complete tumor regression at 100 mg/kg, ip QD for 5 days and for 2 cycles; format: functional, organism-based; design: dose 100 mg/kg; how it was run: as §4
HL-60 [23] = experiment: Antitumor activity against human HL60 cells xenografted in nude mouse assessed as complete suppression of tumor regrowth at 100 mg/kg, ip QD for 5 days and for 2 cycles measured on day 51 post last dose; format: functional, organism-based; design: dose 100 mg/kg; how it was run: as §4
Aurora kinase B [24] = target: T2, Aurora kinase B; experiment: Inhibition of human Aurora B by in vitro inhibition assay

- Papp [1]: 170 nm/s
- IC50 (Aurora kinase A): 0.631 µM
- EC50 (A549): 0.079 µM
- IC50 [2]: 0.316 µM
- IC50 [3]: 0.158 µM
- TIME (Aurora kinase B [4]): 0.128 h
- clearance [5]: 7.68 L/h/kg
- half-life [6]: 12 min
- Vd [7]: 1.7 L/kg
- IC50 (Cytochrome P450 2C9 [8]): < 0.1 µM
- IC50 (Cytochrome P450 2D6 [9]): < 0.1 µM
Structure (SMILES): CCn1cc(-c2ccnc3[nH]ccc23)c(-c2ccc(NC(=O)Nc3ccccc3)cc2)n1

Structure (SMILES): CCn1cc(-c2ccnc3[nH]c(-c4cccc(CN(C)C)c4)cc23)c(-c2ccc(NC(=O)N(C)C)cc2)n1 [GSK-1070916]
- IC50 (Aurora kinase C [10]): 0.0065 µM
- Ki (Aurora kinase C [10]): 0.0015 µM
- Activity [11]: 270 min
- Ki (Aurora kinase C [12]): 0.0015 µM
- IC50 (Cytochrome P450 1A2): > 33 µM
- IC50 (Cytochrome P450 2C9 [13]): 38 µM
- IC50 (Cytochrome P450 2C19): 81 µM
- IC50 (Cytochrome P450 2D6 [14]): 12 µM
- inhibition (INH) (Cytochrome P450 3A4): Not Active
- clearance [15]: 2.96 L/h/kg
- AUC (Mus musculus [16]): 345 ng·h/mL/mg/kg
- Vd [17]: 0.8 L/kg
- MRT [18]: 18 min
- solubility [19]: > 10 mg/mL
- inhibition (Mus musculus [20]): Dose-dependent effect
- inhibition (HL-60 [21]): Active
- inhibition (HL-60 [22]): Active
- inhibition (HL-60 [23]): Active
- IC50 (Aurora kinase B [24]): 0.005 µM
